Assay results collected from several papers.
RXFP3: Relaxin-3 receptor 1 (RXFP3, Homo sapiens, UniProt Q9NSD7)
SMUG1: SMUG1 (Homo sapiens, UniProt Q53HV7)
BACE1: Beta-secretase 1 (BACE1, Homo sapiens, UniProt P56817)
BRAF: Serine/threonine-protein kinase B-raf (BRAF, Homo sapiens, UniProt P15056)
Delta-aminolevulinic acid dehydratase C162A/K59N: Delta-aminolevulinic acid dehydratase (Homo sapiens, UniProt P13716, C162A/K59N)
EPHB2: Ephrin type-B receptor 2 (EPHB2, Homo sapiens, UniProt P29323)
MAPK8: Mitogen-activated protein kinase 8 (MAPK8, Homo sapiens, UniProt P45983)
ELANE: Neutrophil elastase (ELANE, Homo sapiens, UniProt P08246)

SMILES	target	observed	mode	method	pH	notes	IC50
O=C(Nc1ccc(-c2nc(-c3ccc(Br)cc3)no2)cc1)C1CC(=O)N(Cc2cccnc2)C1 (stereo not shown)	RXFP3	cAMP	antagonist	TR-FRET	–	–	3.08 µM
O=C(Nc1ccc(Br)cc1)N1CCC(n2c(=O)[nH]c3c(Br)cccc32)CC1	SMUG1	enzyme activity	inhibitor	–	–	–	> 100 µM
CC(C)(O)C1Cc2c(cc3occ(-c4ccc(O)cc4)c(=O)c3c2O)O1 (stereo not shown)	BACE1	enzyme activity	inhibitor	–	–	–	> 90 µM
CC(C)(C)n1nc(-c2cnc3cc(OC4CC4)ccc3c2)c(C(N)=O)c1N	BRAF	cell-free assay	–	–	–	–	> 10 µM
CC(C)=CCCC(C)=CCc1c(O)cc2occ(-c3ccc(O)cc3)c(=O)c2c1O	BACE1	enzyme activity	inhibitor	–	–	–	> 200 µM
C=C(Cl)C(=O)Nc1cc(Nc2nc(Nc3cnn(C)c3)c3sccc3n2)c(OC)cc1N1CCN(C)CC1	Epidermal growth factor receptor (EGFR, Homo sapiens, UniProt P00533, C797S/L858R/T790M)	enzyme activity	inhibitor	ELISA	–	–	> 1 µM
CCOC(F)(F)c1nnc2cnc(-c3cnc(OCC(F)(F)F)c(F)c3)cn12	Sodium channel protein type 8 subunit alpha (Rattus norvegicus, UniProt O88420)	ion current	inhibitor	patch clamp	–	–	0.18 µM
COc1ccc2c(c1)OC1Oc3cc(O)c(CC=C(C)C)c(O)c3C(=O)C21O (stereo not shown)	BACE1	enzyme activity	inhibitor	–	–	–	91 µM
O=C1N[C@H](C(=O)O)CS1	Hydroxycarboxylic acid receptor 2 (HCAR2, Homo sapiens, UniProt Q8TDS4)	ligand displacement	–	radioligand	–	cell membranes	~900 µM
Nc1ncc(-c2nc(N3CCOCC3)nc(N3[C@@H]4CC[C@H]3COC4)n2)c(C(F)F)n1	Serine/threonine-protein kinase mTOR (MTOR, Homo sapiens, UniProt P42345)	ligand displacement	–	TR-FRET	–	–	0.0213 µM
CC(=O)N[C@H]1CSSC[C@@H](C(=O)N[C@H](Cc2c[nH]c3ccccc23)C(N)=O)NC(=O)[C@@H](Cc2ccccc2)NC(=O)[C@H](CCCNC(=N)N)NC1=O	Melanocortin receptor 3 (MC3R, Homo sapiens, UniProt P41968)	ligand displacement	–	radioligand	–	–	> 5 µM
Oc1c2ccccc2c2c3c(cccc13)N=N2	Non-receptor tyrosine-protein kinase TYK2 (TYK2, Homo sapiens, UniProt P29597)	enzyme activity	inhibitor	–	–	–	0.44 µM
COc1cc(NC(=O)N2CCC(n3c(=O)[nH]c4c(Br)cccc43)CC2)ccc1C	SMUG1	enzyme activity	inhibitor	–	–	–	> 100 µM
CCCCn1c(Sc2ccc(Cl)cc2Cl)nc2c(N)ncnc21	Endoplasmin (HSP90B1, Canis lupus familiaris, UniProt P41148)	ligand displacement	–	FP	–	–	0.8 µM
CCCS(=O)(=O)Nc1ccc(F)c(C(=O)c2c[nH]c3ncc(-c4ccc(CNC(=O)COCC(=O)NCc5ccc(-c6cnc7[nH]cc(C(=O)c8c(F)ccc(NS(=O)(=O)CCC)c8F)c7c6)cc5)cc4)cc23)c1F	Serine/threonine-protein kinase B-raf (BRAF, Homo sapiens, UniProt P15056, V600E)	enzyme activity	inhibitor	ELISA	–	–	~0.056 µM
CCn1ncc2c1-c1cnc(N)c(c1)O[C@H](C)c1cc(F)ccc1-c1nn(C)nc1C2	Muscle, skeletal receptor tyrosine-protein kinase (MUSK, Homo sapiens, UniProt O15146)	enzyme activity	inhibitor	radiometric	–	–	0.044 µM
Oc1ccc(-c2nc(-c3ccncc3)c(-c3ccc(F)cc3)[nH]2)cc1	BRAF	cell-free assay	inhibitor	–	–	–	1.13 µM
NC1=NCC(c2cccc3ccccc23)OC1 (stereo not shown)	BACE1	enzyme activity	inhibitor	FRET	pH 5	–	1100 µM
NCCCC[C@H](NC(=O)[C@@H]1CCCN1C(=O)[C@@H]1CSSC[C@H](N)C(=O)N[C@@H](Cc2ccc(O)cc2)C(=O)N[C@@H](Cc2ccccc2)C(=O)N[C@@H](CCC(N)=O)C(=O)N[C@@H](CC(N)=O)C(=O)N1)C(=O)NCC(N)=O	Vasopressin V2 receptor (AVPR2, Homo sapiens, UniProt P30518)	ligand displacement	–	radioligand	–	cell membranes	0.014 µM
CC(C)C[C@H](NC(=O)[C@H](Cc1ccccc1)NC(=O)[C@@H](N)Cc1ccc(O)cc1)C(=O)N[C@@H](Cc1ccccc1)C(=O)N[C@@H](CCCNC(=N)N)C(=O)N1CCC[C@H]1C(=O)N[C@@H](CCCNC(=N)N)C(=O)N[C@@H](CC(N)=O)C(N)=O	Neuromedin-U receptor 2 (Mus musculus, UniProt Q8BZ39)	ligand displacement	–	radioligand	–	–	9.12e-05 µM
CN1CCCN=C1/C=C/c1cccc(O)c1	Delta-aminolevulinic acid dehydratase C162A/K59N	enzyme activity	inhibitor	absorbance	pH 8	with preincubation	18 µM
CN1CCN(c2ccc(Nc3ncc4cc(C#N)c(=O)n(C5CCCC5)c4n3)cc2)CC1	EPHB2	enzyme activity	inhibitor	–	–	–	0.0868 µM
COc1ccc(S(=O)(=O)ON=C2C=C(C)C(=O)C(C)=C2)cc1	Histone acetyltransferase KAT5 (KAT5, Homo sapiens, UniProt Q92993)	enzyme activity	inhibitor	radiometric	–	–	> 100 µM

SMILES	target	observed	mode	method	pH	notes	IC50
O=C(N/N=C/CN1CCCCC1)Nc1cc2c(Nc3ccc(F)c(Cl)c3)ncnc2cc1O[C@H]1CCOC1	Epidermal growth factor receptor (EGFR, Homo sapiens, UniProt P00533, L858R/T790M)	enzyme activity	inhibitor	–	–	–	0.0086 µM
O=C(Nc1ccc(-c2nc(-c3ccccc3)no2)cc1)C1CC(=O)N(Cc2cccnc2)C1 (stereo not shown)	RXFP3	cAMP	antagonist	TR-FRET	–	–	7.69 µM
O=C(Nc1ccn(Cc2ccc(O)cc2C(F)(F)F)n1)c1c(F)cccc1F	Transient receptor potential cation channel subfamily V member 4 (TRPV4, Homo sapiens, UniProt Q9HBA0)	ion current	inhibitor	–	–	–	> 10 µM
COc1ccc2c(Oc3ccc4c(C(=O)Nc5ccccc5N)cccc4c3)ccnc2c1	MAPK8	enzyme activity	inhibitor	–	–	–	> 0.5 µM
O=C(O)c1ccccc1Nc1cccc(C(F)(F)F)c1	Delta-aminolevulinic acid dehydratase C162A/K59N	enzyme activity	inhibitor	absorbance	pH 8	with preincubation	2.5 µM
COc1cc(NC(=O)N2CCC(n3c(=O)[nH]c4c(Br)cccc43)CC2)ccc1Cl	SMUG1	enzyme activity	inhibitor	–	–	–	> 100 µM
NC(=O)N/N=C/c1ccc([N+](=O)[O-])o1	Delta-aminolevulinic acid dehydratase C162A/K59N	enzyme activity	inhibitor	absorbance	pH 8	with preincubation	2.1 µM
CCOC(=O)c1nn(C(=O)c2cccc(C)c2)c2ccccc2c1=O	ELANE	enzyme activity	inhibitor	fluorescence	–	–	0.21 µM
Cc1cc2cc(c1)C(=O)N[C@H]([C@H](O)CN(Cc1cccc(C(C)C)c1)C(=O)OC(C)(C)C)CCC/C=C/CCCC2=O	BACE1	enzyme activity	inhibitor	–	–	–	> 10 µM
CCOC(=O)c1nn(C(=O)C2CC2)c2ccccc2c1=O	ELANE	enzyme activity	inhibitor	fluorescence	–	–	0.58 µM
CC(O)C(C)C(=O)N1CCC(NC(=O)Nc2ccc(OC(F)(F)F)c(F)c2)CC1 (stereo not shown)	Bifunctional epoxide hydrolase 2 (Ephx2, Mus musculus, UniProt P34914)	enzyme activity	inhibitor	–	–	–	0.0022 µM
Cc1ncsc1-c1ccc(CNC(=O)[C@@H]2C[C@@H](O)CN2C(=O)[C@@H](NC(=O)C2(F)CC2)C(C)(C)C)c(OCCOCCOCCN2CCN(c3cc(-c4ccccc4O)nnc3N)CC2)c1	SWI/SNF-related matrix-associated actin-dependent regulator of chromatin subfamily A member 2, bromodomain (SMARCA2, Homo sapiens, UniProt P51531)	ligand displacement	–	TR-FRET	–	–	2.4 µM
O=Cc1cc(Br)cc(Br)c1O	Delta-aminolevulinic acid dehydratase C162A/K59N	enzyme activity	inhibitor	absorbance	pH 8	with preincubation	22 µM
C=CC(=O)Nc1cc(Nc2nccc(-c3cn(C4CC4)c4ccccc34)n2)c(OC)cc1N(C)CCN(C)C	Epidermal growth factor receptor (EGFR, Homo sapiens, UniProt P00533, L747S)	enzyme activity	inhibitor	TR-FRET	–	–	0.00309 µM
O=C(Nc1ccc(-c2nc(-c3ccc(F)cc3)no2)cc1)C1CC(=O)N(Cc2cccnc2)C1 (stereo not shown)	RXFP3	cAMP	antagonist	TR-FRET	–	–	2.67 µM
Cc1ccc(NC(=O)c2ccc(C)c(C(F)(F)F)c2)cc1C#Cc1nn(C2CCC(O)CC2)c2ncnc(N)c12 (stereo not shown)	EPHB2	enzyme activity	inhibitor	radiometric	–	–	0.033 µM
[N-]=[N+]=N[C@H](CC(=O)NO)Cc1ccc(O)cc1	Endoplasmic reticulum aminopeptidase 2 (ERAP2, Homo sapiens, UniProt Q6P179)	enzyme activity	inhibitor	fluorescence	–	–	59 µM
CCN1CCN(c2c(Cl)cccc2NC(=O)c2ccc(Br)o2)CC1	MAPK8	enzyme activity	inhibitor	TR-FRET	–	–	0.49 µM
N#CC(C(=O)c1ccc(Cl)cc1Cl)=C1NC(=O)c2ccc(OCc3ccc4c(c3)OCO4)cc2N1	Cytoplasmic dynein 2 heavy chain 1 (DYNC2H1, Homo sapiens, UniProt Q8NCM8)	ATPase activity	inhibitor	–	–	–	11 µM
Cc1cccc(C(=O)Oc2cnnc3ccc([N+](=O)[O-])cc23)c1	ELANE	enzyme activity	inhibitor	fluorescence	–	–	0.59 µM
Cc1ccc(C(=O)Nc2ccc(Oc3cc4cnn(C)c4cc3-c3cn[nH]c3)c(F)c2)c(=O)n1-c1ccc(F)cc1	Proto-oncogene tyrosine-protein kinase ROS (ROS1, Homo sapiens, UniProt P08922)	phosphorylation in cells	inhibitor	western blot	–	–	0.17 µM
O=c1oc2c(O)c(O)cc3c(=O)oc4c(O)c(O)cc1c4c23	DNA polymerase iota (Homo sapiens, UniProt Q9UNA4)	enzyme activity	inhibitor	–	–	–	0.081 µM
CC(C)C[C@H](NC(=O)[C@@H]1COCCCCCCCC(=O)N2CCC[C@H]2C(=O)N1)C(=O)[C@@]1(C)CO1	Proteasome Macropain subunit MB1 (PSMB5, Homo sapiens, UniProt P28074)	enzyme activity	inhibitor	fluorescence	–	–	> 10 µM
